Source: ChEMBL document CHEMBL1154321, “Benzoxazole piperidines as selective and potent somatostatin receptor subtype 5 antagonists” (Bioorg Med Chem Lett, 2009)
Values after ≈ are worked out from the molar mass of the structure shown.

Key:
[1] = molecular target: Somatostatin receptor type 3 (Homo sapiens, UniProt P32745); experiment: Displacement of SST14 from human recombinant SST3 receptor
Procedure, shortened: (§1)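 Membranes prepared by sonication from cells expressing the SST receptor subtype, incubated with radiolabeled 11-Tyr SST-14 tracer and test compound at varying concentrations; non-labeled SST-14 defined non-specific binding. Incubation stopped by glass-fiber filtration, bound radioactivity counted; IC50 for half-maximal binding inhibition estimated and Ki derived.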

[2] = molecular target: Somatostatin receptor type 2 (Homo sapiens, UniProt P30874); experiment: Displacement of SST14 from human recombinant SST2 receptor; procedure, shortened: as §1
Histamine H1 receptor = Histamine H1 receptor (Homo sapiens, UniProt P35367); experiment: Binding affinity to human histamine H1 receptor
[3] = Dissociation constant, pKa by spectrophotometry; type: physicochemical
[4] = Octanol-TAPSO partition coefficient, log D at pH 7.4 by spectrophotometry; type: physicochemical; conditions: octanol/TAPSO buffer
Procedure, shortened: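 Spectrophotometric log D in 1-octanol/50 mM TAPSO buffer, pH 7.4, containing 5% (v/v) DMSO.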

[5] = molecular target: 5-hydroxytryptamine receptor 2B (Homo sapiens, UniProt P41595); experiment: Binding affinity to human 5HT2B receptor
Homo sapiens = species: Homo sapiens; experiment: Selectivity ratio of Ki for human histamine H1 receptor to Ki for human SST5 receptor
[6] = Solubility in phosphate buffer at pH 6.5 by lyophilization solubility assay; type: physicochemical
Procedure, shortened: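 Lyophilized DMSO stock solutions redissolved in 50 mM phosphate buffer, pH 6.5; solubility read spectrophotometrically.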

[7] = molecular target: Somatostatin receptor type 5 (Homo sapiens, UniProt P35346); experiment: Displacement of SST14 from human recombinant SST5 receptor expressed in CHO cells by radioligand binding assay; type: cell-based; procedure, shortened: as §1
[8] = molecular target: Somatostatin receptor type 4 (Homo sapiens, UniProt P31391); experiment: Displacement of SST14 from human recombinant SST4 receptor; procedure, shortened: as §1
[9] = sPermeability by PAMPA; type: ADME; conditions: read-out: permeability
Procedure, shortened: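 Parallel artificial membrane permeation; Pe categorized as low (<0.1), medium (0.1–1.0) or high (>1.0).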

[10] = molecular target: Somatostatin receptor type 1 (Homo sapiens, UniProt P30872); experiment: Displacement of SST14 from human recombinant SST1 receptor; procedure, shortened: as §1
[11] = Oral bioavailability in Wistar rat administered as single dose; type: ADME, organism-based; conditions: in vivo
[12] = Volume of distribution at steady state in Wistar rat administered as single dose; type: ADME, organism-based; conditions: in vivo, read-out: Vdss
[13] = Clearance in Wistar rat administered as single dose; type: ADME, organism-based; conditions: in vivo
[14] = Terminal half-life in Wistar rat administered as single dose; type: ADME, organism-based; conditions: in vivo, read-out: beta t1/2 (converted)
[15] = molecular target: Voltage-gated inwardly rectifying potassium channel KCNH2 (Homo sapiens, UniProt Q12809); experiment: (§2) Inhibition of human ERG expressed in CHO cells by patch clamp technique; type: cell-based
hERG (KCNH2) = hERG (KCNH2) (Homo sapiens, UniProt Q12809); experiment: as §2; type: cell-based; conditions: human, CHO cells expressing human ERG

Sequence of Somatostatin receptor type 3 (P32745 whole entry): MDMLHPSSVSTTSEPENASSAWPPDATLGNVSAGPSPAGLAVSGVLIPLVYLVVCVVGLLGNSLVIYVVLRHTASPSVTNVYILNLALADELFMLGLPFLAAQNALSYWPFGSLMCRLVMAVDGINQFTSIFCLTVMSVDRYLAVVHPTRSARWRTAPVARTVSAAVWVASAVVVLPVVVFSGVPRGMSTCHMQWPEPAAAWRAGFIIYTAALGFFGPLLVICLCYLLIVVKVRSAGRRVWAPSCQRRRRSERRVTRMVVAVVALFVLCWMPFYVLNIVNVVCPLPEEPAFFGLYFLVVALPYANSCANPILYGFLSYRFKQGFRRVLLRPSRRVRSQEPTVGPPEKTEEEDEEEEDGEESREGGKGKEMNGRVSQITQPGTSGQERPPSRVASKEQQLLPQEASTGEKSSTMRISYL
Sequence of Somatostatin receptor type 5 (P35346 whole entry): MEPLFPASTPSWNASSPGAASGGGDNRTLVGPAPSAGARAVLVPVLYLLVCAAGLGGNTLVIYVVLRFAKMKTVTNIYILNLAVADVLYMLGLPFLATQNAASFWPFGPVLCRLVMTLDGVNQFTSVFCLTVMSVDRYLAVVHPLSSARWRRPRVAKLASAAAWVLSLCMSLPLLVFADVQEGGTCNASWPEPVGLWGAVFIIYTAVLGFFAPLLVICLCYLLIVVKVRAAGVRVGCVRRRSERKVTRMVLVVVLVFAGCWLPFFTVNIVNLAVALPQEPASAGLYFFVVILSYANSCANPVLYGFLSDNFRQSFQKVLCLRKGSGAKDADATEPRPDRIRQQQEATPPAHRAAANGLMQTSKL
Sequence of Somatostatin receptor type 1 (P30872 whole entry): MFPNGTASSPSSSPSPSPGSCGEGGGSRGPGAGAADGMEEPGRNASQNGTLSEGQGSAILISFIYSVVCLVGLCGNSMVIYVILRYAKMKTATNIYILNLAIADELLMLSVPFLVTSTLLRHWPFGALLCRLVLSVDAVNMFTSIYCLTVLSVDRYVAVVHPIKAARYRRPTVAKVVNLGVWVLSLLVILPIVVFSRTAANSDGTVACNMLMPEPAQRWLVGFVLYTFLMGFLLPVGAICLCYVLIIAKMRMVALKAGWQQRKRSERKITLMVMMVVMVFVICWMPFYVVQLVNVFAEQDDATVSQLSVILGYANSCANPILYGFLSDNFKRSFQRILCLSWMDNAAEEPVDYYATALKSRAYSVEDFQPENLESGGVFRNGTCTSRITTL
Sequence of 5-hydroxytryptamine receptor 2B (P41595 whole entry): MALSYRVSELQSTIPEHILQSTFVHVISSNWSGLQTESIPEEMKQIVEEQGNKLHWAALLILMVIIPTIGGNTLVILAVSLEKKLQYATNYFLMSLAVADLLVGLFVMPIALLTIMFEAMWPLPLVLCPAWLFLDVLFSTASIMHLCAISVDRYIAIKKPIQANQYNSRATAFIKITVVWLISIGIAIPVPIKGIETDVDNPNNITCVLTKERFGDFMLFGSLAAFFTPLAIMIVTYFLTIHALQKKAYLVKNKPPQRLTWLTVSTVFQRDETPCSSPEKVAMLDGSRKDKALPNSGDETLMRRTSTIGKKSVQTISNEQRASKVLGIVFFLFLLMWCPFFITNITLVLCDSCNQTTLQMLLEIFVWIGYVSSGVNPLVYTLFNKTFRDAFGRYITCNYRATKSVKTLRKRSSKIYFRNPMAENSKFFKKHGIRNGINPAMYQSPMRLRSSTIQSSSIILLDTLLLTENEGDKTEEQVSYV
Sequence of Somatostatin receptor type 2 (P30874 whole entry): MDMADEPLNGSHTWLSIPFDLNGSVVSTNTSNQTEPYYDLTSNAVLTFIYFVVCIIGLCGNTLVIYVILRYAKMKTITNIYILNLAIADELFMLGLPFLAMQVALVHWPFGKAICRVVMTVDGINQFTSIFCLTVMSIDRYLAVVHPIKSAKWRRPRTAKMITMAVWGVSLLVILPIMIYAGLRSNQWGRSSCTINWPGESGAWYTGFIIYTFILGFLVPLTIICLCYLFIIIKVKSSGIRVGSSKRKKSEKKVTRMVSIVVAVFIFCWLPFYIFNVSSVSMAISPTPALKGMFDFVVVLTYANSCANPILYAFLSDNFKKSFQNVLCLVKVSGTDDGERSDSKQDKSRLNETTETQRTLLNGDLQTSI
Sequence of Somatostatin receptor type 4 (P31391 whole entry): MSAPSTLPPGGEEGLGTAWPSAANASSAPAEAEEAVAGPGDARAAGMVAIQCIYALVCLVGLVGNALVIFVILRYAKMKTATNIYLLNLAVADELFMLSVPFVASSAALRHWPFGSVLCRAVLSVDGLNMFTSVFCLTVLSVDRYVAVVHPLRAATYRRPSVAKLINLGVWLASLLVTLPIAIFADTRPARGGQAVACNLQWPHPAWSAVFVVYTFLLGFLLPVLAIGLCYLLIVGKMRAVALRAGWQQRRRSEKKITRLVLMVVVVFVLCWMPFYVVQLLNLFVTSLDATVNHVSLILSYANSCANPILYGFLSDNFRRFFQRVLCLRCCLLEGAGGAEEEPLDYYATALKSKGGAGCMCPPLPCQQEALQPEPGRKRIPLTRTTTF
Sequence of Histamine H1 receptor (P35367 whole entry): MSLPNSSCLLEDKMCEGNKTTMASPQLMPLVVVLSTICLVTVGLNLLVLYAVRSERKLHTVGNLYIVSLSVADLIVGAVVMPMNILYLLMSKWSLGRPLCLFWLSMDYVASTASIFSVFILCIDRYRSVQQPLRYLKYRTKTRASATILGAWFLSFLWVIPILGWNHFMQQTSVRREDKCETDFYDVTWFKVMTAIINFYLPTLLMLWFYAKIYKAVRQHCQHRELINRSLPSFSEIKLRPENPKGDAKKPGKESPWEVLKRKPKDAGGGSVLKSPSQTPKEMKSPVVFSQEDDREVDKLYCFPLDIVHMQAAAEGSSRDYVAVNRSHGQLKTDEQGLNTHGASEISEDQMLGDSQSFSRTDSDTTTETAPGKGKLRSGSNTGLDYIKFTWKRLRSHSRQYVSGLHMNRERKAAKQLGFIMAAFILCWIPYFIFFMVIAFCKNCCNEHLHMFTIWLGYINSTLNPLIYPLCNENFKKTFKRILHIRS
Sequence of Voltage-gated inwardly rectifying potassium channel KCNH2 (Q12809 whole entry): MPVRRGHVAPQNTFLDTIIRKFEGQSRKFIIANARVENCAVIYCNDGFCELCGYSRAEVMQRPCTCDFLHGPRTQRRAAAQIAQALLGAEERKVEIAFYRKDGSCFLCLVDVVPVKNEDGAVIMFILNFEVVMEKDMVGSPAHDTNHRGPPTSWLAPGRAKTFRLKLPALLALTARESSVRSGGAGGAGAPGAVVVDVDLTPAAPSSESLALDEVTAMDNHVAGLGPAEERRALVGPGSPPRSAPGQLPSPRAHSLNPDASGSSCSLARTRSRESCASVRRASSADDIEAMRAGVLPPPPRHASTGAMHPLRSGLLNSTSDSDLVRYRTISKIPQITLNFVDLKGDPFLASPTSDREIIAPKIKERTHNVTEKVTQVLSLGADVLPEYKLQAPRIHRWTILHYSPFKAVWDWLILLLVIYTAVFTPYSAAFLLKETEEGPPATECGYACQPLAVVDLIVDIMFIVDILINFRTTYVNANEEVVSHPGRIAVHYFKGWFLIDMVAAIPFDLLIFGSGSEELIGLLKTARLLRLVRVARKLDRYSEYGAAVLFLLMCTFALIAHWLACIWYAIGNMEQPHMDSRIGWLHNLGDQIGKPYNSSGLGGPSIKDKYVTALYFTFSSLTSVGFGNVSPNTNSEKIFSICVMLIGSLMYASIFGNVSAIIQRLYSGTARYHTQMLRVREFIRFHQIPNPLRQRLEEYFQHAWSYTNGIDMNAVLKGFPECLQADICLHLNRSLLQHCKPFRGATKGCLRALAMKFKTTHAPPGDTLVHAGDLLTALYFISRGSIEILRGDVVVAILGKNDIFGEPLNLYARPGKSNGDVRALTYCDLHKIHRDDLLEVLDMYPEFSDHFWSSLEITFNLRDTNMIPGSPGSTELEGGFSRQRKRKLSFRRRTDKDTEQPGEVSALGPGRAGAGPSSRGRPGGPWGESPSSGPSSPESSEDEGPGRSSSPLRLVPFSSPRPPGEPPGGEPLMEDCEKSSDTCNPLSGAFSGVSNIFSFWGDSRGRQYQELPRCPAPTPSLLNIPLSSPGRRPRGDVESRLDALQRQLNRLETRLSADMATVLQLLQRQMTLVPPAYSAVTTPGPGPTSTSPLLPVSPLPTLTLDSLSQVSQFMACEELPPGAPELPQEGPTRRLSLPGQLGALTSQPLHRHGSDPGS

SMILES | Ki [1] | Ki [2] | Ki (Histamine H1 receptor) | pKa [3] | logD [4] | Ki [5] | Ratio Ki (Homo sapiens) | solubility [6] | Ki [7] | Ki [8] | Papp [9] | Ki [10] | bioavailability [11] | Vd [12] | clearance [13] | half-life [14] | IC50 [15] | IC50 (hERG (KCNH2))
CCOc1cc(CN2CCC(Nc3nc4cc(Cl)c(S(N)(=O)=O)cc4o3)CC2)ccc1F | > 10 µM | > 10 µM | 1.37 µM | 7.61 | 2.78 | > 10 µM | 5.5 | 32 µg/mL (≈ 66.3 µM) | 0.252 µM | > 10 µM | 2.45 ×10⁻⁶ cm/s |  |  |  |  |  |  | 
CCOc1cc(CN2CCC(Nc3nc4cc(Cl)c(S(N)(=O)=O)cc4o3)CC2)ccc1OC | > 10 µM | > 10 µM | 1.01 µM | 7.92 | 2.67 |  | 3 | 338 µg/mL (≈ 683 µM) | 0.343 µM | > 10 µM | 1.1 ×10⁻⁶ cm/s |  |  |  |  |  |  | 
CCOc1cc(CN2CCC(Nc3nc4cc(S(N)(=O)=O)ccc4o3)CC2)cc(OCC)c1N |  |  | 2.6 µM | 8.28 | 1.62 |  | 200 | 335 µg/mL (≈ 684 µM) |  |  |  | 1.75 µM |  |  |  |  |  | 
CCOc1cc(CN2CCC(Nc3nc4cc(S(=O)(=O)CC)ccc4o3)CC2)ccc1OC | > 10 µM | > 10 µM |  | 8.1 | 2.13 |  |  | > 530 µg/mL | 0.196 µM | > 10 µM | 1.63 ×10⁻⁶ cm/s |  | 6% | 3.8 L/kg | 126 mL/min/kg | 0.4 h |  | 
CCOc1cc(CN2CCC(Nc3nc4cc(NS(=O)(=O)c5cn(C)cn5)ccc4o3)CC2)ccc1OC | > 10 µM | > 10 µM |  | 7.91 | 1.48 |  |  | > 720 µg/mL | 0.175 µM | > 10 µM | 0.49 ×10⁻⁶ cm/s |  | 2% | 2.2 L/kg | 41 mL/min/kg | 1.5 h |  | 
CCOc1cc(CN2CCC(Nc3nc4ccc(Cl)cc4o3)CC2)ccc1Cl | > 10 µM | > 10 µM |  |  |  |  |  | 44 µg/mL (≈ 105 µM) | 0.239 µM | > 10 µM | 4.81 ×10⁻⁶ cm/s |  | 33% | 4.6 L/kg | 37 mL/min/kg | 2.6 h |  | 
CCOc1cc(CN2CCC(Nc3nc4cc(C(=O)O)ccc4o3)CC2)cc(OCC)c1Cl | > 10 µM | > 10 µM |  |  | 1.82 |  | > 200 | 14 µg/mL (≈ 29.5 µM) | 0.003 µM | > 10 µM | 2.09 ×10⁻⁶ cm/s | 4.5 µM | 12% | 1.8 L/kg | 18 mL/min/kg | 4.9 h | > 10 µM | 
CCOc1cc(CN2CCC(Nc3nc4ccccc4o3)CC2)ccc1Cl | > 10 µM | > 10 µM | 0.266 µM | 7.63 | 3.44 | 0.074 µM | 2.4 | 44 µg/mL (≈ 114 µM) |  | > 10 µM | 0.49 ×10⁻⁶ cm/s |  |  |  |  |  |  | 
CCOc1cc(CN2CCC(Nc3nc4cc(NS(=O)(=O)c5ccccc5)ccc4o3)CC2)ccc1OC | > 10 µM | > 10 µM | 0.199 µM | 7.72 | 1.93 |  | 1 | 145 µg/mL (≈ 270 µM) | 0.205 µM | > 10 µM | 2.2 ×10⁻⁶ cm/s |  |  |  |  |  |  | 
CCOc1cc(CN2CCC(Nc3nc4cc(S(=O)(=O)CC)ccc4o3)CC2)cc(OC2CCOCC2)c1 | > 10 µM | > 10 µM | 38.4 µM | 7.55 | 3.13 |  | 698 | 183 µg/mL (≈ 337 µM) | 0.055 µM | > 10 µM | 1.75 ×10⁻⁶ cm/s |  |  |  |  |  |  | 
CCOc1cc(CN2CCC(Nc3nc4cc(S(N)(=O)=O)ccc4o3)CC2)ccc1OC | > 10 µM | > 10 µM | 0.52 µM | 8.05 | 1.51 |  | 1 | > 614 µg/mL | 0.529 µM | > 10 µM | 1.64 ×10⁻⁶ cm/s |  | 4% | 8.2 L/kg | 103 mL/min/kg | 1.7 h |  | 3.5 µM
CCOc1cc(CN2CCC(Nc3nc4cc(C(N)=O)ccc4o3)CC2)cc(OCC)c1F | > 10 µM | > 10 µM |  | 7.72 | 2.96 |  |  | 148 µg/mL (≈ 324 µM) | 0.008 µM | > 10 µM | 1.61 ×10⁻⁶ cm/s |  | 38% | 3.3 L/kg | 28 mL/min/kg | 2.5 h | 0.43 µM | 
CCOc1cc(CN2CCC(Nc3nc4cc(NC(=O)C5CCC5)ccc4o3)CC2)ccc1OC | > 10 µM | > 10 µM | 0.923 µM |  | 2.64 | > 10 µM | 5.1 | > 638 µg/mL | 0.182 µM | > 10 µM | 1.1 ×10⁻⁶ cm/s | 4.95 µM |  |  |  |  |  | 
CCOc1cc(CN2CCC(Nc3nc4ccccc4o3)CC2)cc(OC2CCOCC2)c1 | > 10 µM | > 10 µM | 3.6 µM | 7.76 | 3.02 | 0.094 µM | 18 | 212 µg/mL (≈ 469 µM) | 0.199 µM | > 10 µM | 2.05 ×10⁻⁶ cm/s |  |  |  |  |  |  | 
